One data set deals with Nannizzia gypsea. As to the kind of experiment: Antifungal activity against Microsporum gypseum C 115 2000. It counts as functional. An outline of the steps: (§1)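 Dermatophytes tested by CLSI M38-A2 microdilution in MOPS-buffered RPMI-1640 at pH 7.0. Inoculum 1-5 × 10^3 CFU/mL; compounds 250 to 0.24 µg/ml in twofold steps, final DMSO <1%. Incubated at 28 °C in a moist, dark chamber and read according to control growth. MIC is the lowest concentration with complete inhibition. MFC is the lowest concentration with no growth after duplicate subculture on SDA.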

The subject of data set [1] is Trichophyton mentagrophytes. As to the kind of experiment: Antifungal activity against Trichophyton mentagrophytes ATCC 9972. It counts as functional. An outline of the steps: as §1
A further data set relates to SF-268. As to the kind of experiment: Cytotoxicity against human SF268 cells assessed as cell growth after 2 days by sulforhodamine B assay. Format: functional. Conditions: SF-268, 48 h. Summed up: (§2)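 NCI cell lines were run by the Monks method: cells were plated with compounds from DMSO stocks and incubated 2 days at 37 °C in 5% CO2, in duplicate. Cells were fixed with cold TCA, stained with 0.4% SRB, and the bound dye was solubilized in 10 mM tris-base and read at 515 nm. The zero-day control was subtracted, and GI50 was taken from the curves.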

A further data set relates to MCF7. Description: Cytotoxicity against human MCF7 cells assessed as cell growth after 2 days by sulforhodamine B assay. Format: functional. As to conditions: MCF7, 48 h. An outline of the steps:
as §2
(In general: In SRB staining, fixed cells bind dye roughly in proportion to their protein.)

The next data set deals with Trichophyton rubrum. As to the kind of experiment: Antifungal activity against Trichophyton rubrum C 113 2000. It counts as functional. Summed up: as §1
Data set [2] can be described thus: Cytotoxicity against human erythrocytes assessed as hemolysis by spectrometric analysis. Format: cell-based, Erythrocyte. Summed up: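 Human heparinized red blood cells were washed in PBS at pH 7.0 and suspended at 4% in sterile 5% glucose. Compounds from DMSO stocks were diluted in 5% glucose to final concentrations of 250 to 0.24 µg/ml and incubated with the cells at 37 °C. Released hemoglobin was read at 540 nm. HC50 is the concentration giving 50% lysis relative to the drug-free value.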

In the next data set the test system is Cryptococcus neoformans. Description: Antifungal activity against Cryptococcus neoformans ATCC 32264. Format: functional. Summed up:
(§3)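 CLSI M27-A3 broth microdilution in RPMI-1640 buffered to pH 7.0 with MOPS. Inoculum 1-5 × 10^3 CFU/mL. Compound twofold dilutions from 250 to 0.24 µg/ml, final DMSO <1%. Incubated at 35 °C in a moist, dark chamber and read at 48 h. MIC is the lowest concentration giving total growth inhibition. For MFC, 5 µL from clear wells was plated in duplicate on SDA; MFC is the lowest concentration with no growth.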

For a further data set, the system named is Aspergillus fumigatus. Description: Antifungal activity against Aspergillus fumigatus ATCC 26934. It counts as functional. Summed up: (§4)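 Broth microdilution per CLSI M38-A2 in RPMI-1640 with MOPS at pH 7.0. Inoculum 1-5 × 10^3 CFU/mL, with twofold compound dilutions spanning 250-0.24 µg/ml (final DMSO <1%). Plates incubated at 35 °C, moist and dark, and read when the control fungus had grown. MIC is total growth inhibition. MFC comes from subculturing clear wells in duplicate onto SDA.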

The next data set deals with NCI-H460. As to the kind of experiment: Cytotoxicity against human H460 cells assessed as cell growth after 2 days by sulforhodamine B assay. Format: functional. As to conditions: NCI-H460, 48 h. Summed up:
as §2

Another data set deals with Aspergillus niger. As to the kind of experiment: Antifungal activity against Aspergillus niger ATCC 9029. It counts as functional. Summed up:
as §4

The subject of another data set is Saccharomyces cerevisiae. As to the kind of experiment: Antifungal activity against Saccharomyces cerevisiae ATCC 9763. Format: functional. Summed up:
as §3

A further data set concerns Candida albicans. As to the kind of experiment: Antifungal activity against Candida albicans ATCC 10213. It counts as functional. Summed up: as §3
A further data set deals with Candida tropicalis. As to the kind of experiment: Antifungal activity against Candida tropicalis C 131 2000. It counts as functional. Summed up:
as §3

For a further data set, the system named is Aspergillus flavus. As to the kind of experiment: Antifungal activity against Aspergillus flavus ATCC 9170. Format: functional. Summed up: as §4

Values after ≈ are worked out from the molar mass of the structure shown.

Regarding `Cc1ccccc1N1C(=O)C=CC1=O`, the MFC was 7.81 µg/mL (≈ 41.7 µM) in the data set with Nannizzia gypsea; 3.9 µg/mL (≈ 20.8 µM) in data set [1]; 3.9 µg/mL (≈ 20.8 µM) with Trichophyton rubrum; 7.81 µg/mL (≈ 41.7 µM) in the data set with Cryptococcus neoformans; 125 µg/mL (≈ 668 µM) against Aspergillus fumigatus; 62.5 µg/mL (≈ 334 µM) against Aspergillus niger. Moreover, the MFC in the data set on Saccharomyces cerevisiae worked out at 7.81 µg/mL (≈ 41.7 µM); in the data set with Candida albicans it was 15.6 µg/mL (≈ 83.5 µM); against Candida tropicalis it was 31.2 µg/mL (≈ 167 µM); against Aspergillus flavus, 62.5 µg/mL (≈ 334 µM). Besides, the MIC against Nannizzia gypsea worked out at 3.9 µg/mL (≈ 20.8 µM); in data set [1], 1.95 µg/mL (≈ 10.4 µM); in the data set on Trichophyton rubrum, 1.95 µg/mL (≈ 10.4 µM); with Cryptococcus neoformans, 7.81 µg/mL (≈ 41.7 µM); against Aspergillus fumigatus it was 62.5 µg/mL (≈ 334 µM); against Aspergillus niger, 15.6 µg/mL (≈ 83.5 µM). In addition, the MIC with Saccharomyces cerevisiae came out at 7.81 µg/mL (≈ 41.7 µM); with Candida albicans, 15.6 µg/mL (≈ 83.5 µM); in the data set on Candida tropicalis it was 15.6 µg/mL (≈ 83.5 µM); with Aspergillus flavus, 62.5 µg/mL (≈ 334 µM). The GI50 in the data set with SF-268, in the data set with MCF7 and in the data set on NCI-H460 was greater than 10 µg/mL in each case. Moreover, in [2], the HC50 was greater than 250 µg/mL.
For the compound `CC1=CC(=O)N(c2ccccc2)C1=O`, the MFC against Nannizzia gypsea came to 15.6 µg/mL (≈ 83.5 µM); in data set [1], 62.5 µg/mL (≈ 334 µM); against Trichophyton rubrum, 15.6 µg/mL (≈ 83.5 µM); in the data set on Cryptococcus neoformans, 62.5 µg/mL (≈ 334 µM); in the data set on Aspergillus fumigatus it was 62.5 µg/mL (≈ 334 µM); against Aspergillus niger, 250 µg/mL (≈ 1340 µM). For the same compound, the MFC against Saccharomyces cerevisiae, in the data set on Candida albicans, against Candida tropicalis and against Aspergillus flavus was 125 µg/mL (≈ 668 µM) in each case. The MIC was found to be 7.81 µg/mL (≈ 41.7 µM) against Nannizzia gypsea; 31.2 µg/mL (≈ 167 µM) in data set [1]; 7.81 µg/mL (≈ 41.7 µM) in the data set with Trichophyton rubrum; 31.2 µg/mL (≈ 167 µM) in the data set with Cryptococcus neoformans; 31.2 µg/mL (≈ 167 µM) in the data set on Aspergillus fumigatus; 125 µg/mL (≈ 668 µM) against Aspergillus niger. Also, the MIC in the data set with Saccharomyces cerevisiae worked out at 31.2 µg/mL (≈ 167 µM); in the data set with Candida albicans, 62.5 µg/mL (≈ 334 µM); in the data set with Candida tropicalis, 62.5 µg/mL (≈ 334 µM); in the data set on Aspergillus flavus, 62.5 µg/mL (≈ 334 µM). Moreover, the GI50 in the data set on SF-268, with MCF7 and in the data set with NCI-H460 was greater than 10 µg/mL in each case. Further, in data set [2], the HC50 was greater than 250 µg/mL.
With `O=C1C=CC(=O)N1c1ccc2c(c1)OCO2`, the MFC with Nannizzia gypsea came out at 1.95 µg/mL (≈ 8.98 µM); in [1] it was 3.9 µg/mL (≈ 18 µM); against Trichophyton rubrum, 3.9 µg/mL (≈ 18 µM); in the data set on Cryptococcus neoformans it was 15.6 µg/mL (≈ 72 µM); against Aspergillus fumigatus, 125 µg/mL (≈ 576 µM); against Aspergillus niger, 125 µg/mL (≈ 576 µM). The MFC amounted to 15.6 µg/mL (≈ 72 µM) with Saccharomyces cerevisiae, 62.5 µg/mL (≈ 288 µM) with Candida albicans, 62.5 µg/mL (≈ 288 µM) against Candida tropicalis and 125 µg/mL (≈ 576 µM) with Aspergillus flavus. In addition, the MIC was found to be 1.95 µg/mL (≈ 8.98 µM) in the data set with Nannizzia gypsea; 1.95 µg/mL (≈ 8.98 µM) in data set [1]; 1.95 µg/mL (≈ 8.98 µM) with Trichophyton rubrum; 7.81 µg/mL (≈ 36 µM) in the data set on Cryptococcus neoformans; 62.5 µg/mL (≈ 288 µM) in the data set on Aspergillus fumigatus; 62.5 µg/mL (≈ 288 µM) with Aspergillus niger. Further, the MIC with Saccharomyces cerevisiae stood at 7.81 µg/mL (≈ 36 µM); against Candida albicans it was 31.2 µg/mL (≈ 144 µM); against Candida tropicalis, 31.2 µg/mL (≈ 144 µM); against Aspergillus flavus it was 62.5 µg/mL (≈ 288 µM). Also, the GI50 in the data set with SF-268, in the data set on MCF7 and in the data set with NCI-H460 was greater than 10 µg/mL throughout. For the same compound, in data set [2], the HC50 was greater than 250 µg/mL.
For `O=C1C=CC(=O)N1c1ccc(F)cc1`, the MFC in the data set on Nannizzia gypsea turned out to be 7.81 µg/mL (≈ 40.9 µM); in [1], 7.81 µg/mL (≈ 40.9 µM); against Trichophyton rubrum it was 7.81 µg/mL (≈ 40.9 µM); against Cryptococcus neoformans, 15.6 µg/mL (≈ 81.8 µM); with Aspergillus fumigatus, 31.2 µg/mL (≈ 163 µM); against Aspergillus niger, 7.81 µg/mL (≈ 40.9 µM). Moreover, the MFC came to 7.81 µg/mL (≈ 40.9 µM) with Saccharomyces cerevisiae, 15.6 µg/mL (≈ 81.8 µM) against Candida albicans, 15.6 µg/mL (≈ 81.8 µM) in the data set on Candida tropicalis and 15.6 µg/mL (≈ 81.8 µM) in the data set on Aspergillus flavus. The MIC was 3.9 µg/mL (≈ 20.4 µM) against Nannizzia gypsea; 3.9 µg/mL (≈ 20.4 µM) in [1]; 3.9 µg/mL (≈ 20.4 µM) against Trichophyton rubrum; 7.81 µg/mL (≈ 40.9 µM) against Cryptococcus neoformans; 15.6 µg/mL (≈ 81.8 µM) with Aspergillus fumigatus; 7.81 µg/mL (≈ 40.9 µM) in the data set with Aspergillus niger. Moreover, the MIC against Saccharomyces cerevisiae was 3.9 µg/mL (≈ 20.4 µM); with Candida albicans, 15.6 µg/mL (≈ 81.8 µM); with Candida tropicalis, 15.6 µg/mL (≈ 81.8 µM); in the data set on Aspergillus flavus, 15.6 µg/mL (≈ 81.8 µM). In addition, the GI50 in the data set with SF-268, with MCF7 and with NCI-H460 was greater than 10 µg/mL throughout. The HC50 in [2] was greater than 250 µg/mL.

The MFC is the lowest tested concentration that kills the fungus rather than only halting it. Read a high MFC as less potent killing. One may read the MIC as the least concentration at which growth counts as inhibited. Read a low MIC as greater potency. In general, GI50 refers to the concentration giving 50% growth inhibition. For orientation: HC50 means the concentration giving 50% haemolysis.

These data come from ChEMBL document CHEMBL1772954, “Antifungal, cytotoxic and SAR studies of a series of N-alkyl, N-aryl and N-alkylphenyl-1,4-pyrrolediones and related compounds” (Bioorg Med Chem, 2011).
